Converted amounts (≈) assume the structure as drawn.

The test system of test [1] is Micrococcus luteus. Nature of the test: Antibiofilm activity against Micrococcus luteus MTCC 2470 after 24 hrs by crystal violet staining based assay. The following applies: MTCC 2470, 24 h. Type of test: functional, organism-based. In a few lines:
(§1)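 Biofilm inhibition tested for amine esters and esterquats. IC50 values (µg/mL) are the mean of three determinations, with ciprofloxacin as reference.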

For another test, the system named is Candida albicans. Nature of the test: Antimicrobial activity against Candida albicans MTCC 3017 assessed as growth inhibition after 24 hrs by agar well diffusion method. Type of test: functional. The following applies: MTCC 3017, 24 h.
The subject of test [2] is Bacillus subtilis. Nature of the test: Antimicrobial activity against Bacillus subtilis MTCC 121 assessed as growth inhibition after 24 hrs by agar well diffusion method. Type of test: functional. The following applies: MTCC 121, 24 h. Background: A growth-free zone around the sample is the usual read-out of agar diffusion tests.
The test system of test [3] is Staphylococcus aureus. Nature of the test: Antimicrobial activity against Staphylococcus aureus MTCC 96 assessed as growth inhibition after 24 hrs by agar well diffusion method. Type of test: functional. The following applies: MTCC 96, 24 h.
Test [4] relates to Micrococcus luteus. Nature of the test: Antimicrobial activity against Micrococcus luteus MTCC 2470 assessed as growth inhibition after 24 hrs by agar well diffusion method. Type of test: functional. Particulars: MTCC 2470, 24 h.
A further test has as its system Pseudomonas aeruginosa. Nature of the test: Antimicrobial activity against Pseudomonas aeruginosa MTCC 2453 assessed as growth inhibition after 24 hrs by agar well diffusion method. It is filed as functional. The following applies: MTCC 2453, 24 h.
The subject of test [5] is Raoultella planticola. Nature of the test: Bactericidal activity against Klebsiella planticola MTCC 530 after 24 hrs by serial dilution method. Type of test: functional. Particulars: MTCC 530, 24 h.
The subject of test [6] is Staphylococcus aureus. Nature of the test: Antibiofilm activity against Staphylococcus aureus MLS16 MTCC 2940 after 24 hrs by crystal violet staining based assay. It is filed as functional, organism-based. The following applies: MLS16 MTCC 2940, 24 h. In a few lines:
as §1

Test [7] has as its system Escherichia coli. Nature of the test: Antimicrobial activity against Escherichia coli MTCC 739 assessed as growth inhibition after 24 hrs by agar well diffusion method. Type of test: functional. The following applies: MTCC 739, 24 h.
In test [8] the test system is Micrococcus luteus. Nature of the test: Bactericidal activity against Micrococcus luteus MTCC 2470 after 24 hrs by serial dilution method. Type of test: functional. Particulars: MTCC 2470, 24 h.
The test system of test [9] is Staphylococcus aureus. Nature of the test: Antimicrobial activity against Staphylococcus aureus MLS16 MTCC 2940 assessed as growth inhibition after 24 hrs by agar well diffusion method. Type of test: functional. Particulars: MLS16 MTCC 2940, 24 h.
Test [10] deals with Staphylococcus aureus. Nature of the test: Bactericidal activity against Staphylococcus aureus MLS16 MTCC 2940 after 24 hrs by serial dilution method. Type of test: functional. The following applies: MLS16 MTCC 2940, 24 h.
The test system of test [11] is Bacillus subtilis. Nature of the test: Bactericidal activity against Bacillus subtilis MTCC 121 after 24 hrs by serial dilution method. It is filed as functional. Particulars: MTCC 121, 24 h.
The test system of test [12] is Escherichia coli. Nature of the test: Bactericidal activity against Escherichia coli MTCC 739 after 24 hrs by serial dilution method. It is filed as functional. Particulars: MTCC 739, 24 h.
The subject of test [13] is Raoultella planticola. Nature of the test: Antimicrobial activity against Klebsiella planticola MTCC 530 assessed as growth inhibition after 24 hrs by agar well diffusion method. Type of test: functional. Particulars: MTCC 530, 24 h.
The subject of test [14] is Staphylococcus aureus. Nature of the test: Bactericidal activity against Staphylococcus aureus MTCC 96 after 24 hrs by serial dilution method. It is filed as functional. Particulars: MTCC 96, 24 h.
The test system of test [15] is Staphylococcus aureus. Nature of the test: Antibiofilm activity against Staphylococcus aureus MTCC 96 after 24 hrs by crystal violet staining based assay. It is filed as functional, organism-based. The following applies: MTCC 96, 24 h. In a few lines: as §1

Usually IC50 stands for the midpoint of a concentration-inhibition curve. Lower therefore signals higher potency. What is called MIC is the lowest concentration that inhibits growth of the organism. For orientation: MBC means the lowest tested concentration that kills the bacteria rather than only halting them. Turning to `COC(=O)CCCCCCCCCCN(C1CCCCC1)C1CCCCC1`, the IC50 in the test on Micrococcus luteus [1] worked out at 19.9 µg/mL (≈ 52.4 µM); in the test with Staphylococcus aureus [6], 20.8 µg/mL (≈ 54.8 µM); with Staphylococcus aureus [15], 21.3 µg/mL (≈ 56.1 µM). In addition, the MIC was > 125 µg/mL in the test with Candida albicans; 62.5 µg/mL (≈ 165 µM) with Bacillus subtilis [2]; 31.2 µg/mL (≈ 82.2 µM) with Staphylococcus aureus [3]; 15.6 µg/mL (≈ 41.1 µM) in the test on Micrococcus luteus [4]; > 125 µg/mL in the test on Pseudomonas aeruginosa; > 125 µg/mL in the test on Escherichia coli [7]. For the same compound, the MIC was 31.2 µg/mL (≈ 82.2 µM) with Staphylococcus aureus [9] and > 125 µg/mL with Raoultella planticola [13]. The MBC in the test on Raoultella planticola [5] is > 125 µg/mL; in the test with Micrococcus luteus [8], 31.2 µg/mL (≈ 82.2 µM); against Staphylococcus aureus [10], > 125 µg/mL; in the test on Bacillus subtilis [11] it was > 125 µg/mL; in the test with Escherichia coli [12] it was > 125 µg/mL; against Staphylococcus aureus [14] it was 62.5 µg/mL (≈ 165 µM).
In the case of `CCCCCCCCCCCCN(CCCCCCCCCCC(=O)OC)CCCCCCCCCCC(=O)OC`, the MIC in the test with Candida albicans, in the test on Bacillus subtilis [2], in the test on Staphylococcus aureus [3], with Micrococcus luteus [4], in the test on Pseudomonas aeruginosa and in the test with Escherichia coli [7] was > 125 µg/mL throughout. In addition, the MIC with Staphylococcus aureus [9] and with Raoultella planticola [13] was > 125 µg/mL each time. In addition, the MBC in the test with Raoultella planticola [5], against Micrococcus luteus [8], in the test with Staphylococcus aureus [10], against Bacillus subtilis [11], in the test with Escherichia coli [12] and against Staphylococcus aureus [14] was > 125 µg/mL in each case.
Turning to `CCCCCCCCCCCCCCCCCCNCCCCCCCCCCC(=O)OC`, the MIC in the test on Candida albicans, in the test on Bacillus subtilis [2], in the test on Staphylococcus aureus [3], in the test on Micrococcus luteus [4], with Pseudomonas aeruginosa and with Escherichia coli [7] was > 125 µg/mL each time. Moreover, the MIC in the test on Staphylococcus aureus [9] and in the test on Raoultella planticola [13] was > 125 µg/mL each time. Moreover, the MBC against Raoultella planticola [5], against Micrococcus luteus [8], with Staphylococcus aureus [10], against Bacillus subtilis [11], against Escherichia coli [12] and with Staphylococcus aureus [14] was > 125 µg/mL each time.
In the case of `CCCCCCN(CCCCCCCCCCC(=O)OC)CCCCCCCCCCC(=O)OC`, the 50% inhibitory concentration (IC50) was 18.6 µg/mL (≈ 37.4 µM) with Micrococcus luteus [1] and 20.1 µg/mL (≈ 40.4 µM) in the test with Staphylococcus aureus [15]. Moreover, the MIC with Candida albicans is > 125 µg/mL; with Bacillus subtilis [2] it was 62.5 µg/mL (≈ 126 µM); in the test with Staphylococcus aureus [3], 31.2 µg/mL (≈ 62.7 µM); in the test on Micrococcus luteus [4], 31.2 µg/mL (≈ 62.7 µM); in the test on Pseudomonas aeruginosa it was > 125 µg/mL; in the test with Escherichia coli [7], > 125 µg/mL. The MIC in the test on Staphylococcus aureus [9] was 62.5 µg/mL (≈ 126 µM); in the test with Raoultella planticola [13] it was > 125 µg/mL. For the same compound, the MBC in the test on Raoultella planticola [5] is > 125 µg/mL; in the test on Micrococcus luteus [8], 62.5 µg/mL (≈ 126 µM); in the test with Staphylococcus aureus [10], > 125 µg/mL; against Bacillus subtilis [11], > 125 µg/mL; against Escherichia coli [12] it was > 125 µg/mL; against Staphylococcus aureus [14], 62.5 µg/mL (≈ 126 µM).
For `CCCCCCCCCCCCCCCCCC[N+](C)(CCCCCCCCCCC(=O)OC)CCCCCCCCCCC(=O)OC.[Cl-]`, the MIC in the test with Candida albicans, in the test on Bacillus subtilis [2], in the test on Staphylococcus aureus [3], with Micrococcus luteus [4], in the test with Pseudomonas aeruginosa and in the test on Escherichia coli [7] was > 125 µg/mL throughout. The minimal inhibitory concentration (MIC) in the test with Staphylococcus aureus [9] and in the test with Raoultella planticola [13] was > 125 µg/mL each time. The MBC against Raoultella planticola [5], against Micrococcus luteus [8], against Staphylococcus aureus [10], against Bacillus subtilis [11], in the test with Escherichia coli [12] and in the test with Staphylococcus aureus [14] was > 125 µg/mL throughout.
Regarding `CCCCCCCCN(CCCCCCCC)CCCCCCCCCCC(=O)OC`, the IC50 with Micrococcus luteus [1] stood at 17.2 µg/mL (≈ 39.1 µM); with Staphylococcus aureus [15], 14.5 µg/mL (≈ 33 µM). Also, the MIC in the test with Candida albicans was > 125 µg/mL; in the test on Bacillus subtilis [2], > 125 µg/mL; in the test on Staphylococcus aureus [3], 15.6 µg/mL (≈ 35.5 µM); in the test with Micrococcus luteus [4] it was 31.2 µg/mL (≈ 70.9 µM); in the test with Pseudomonas aeruginosa, > 125 µg/mL; in the test on Escherichia coli [7] it was > 125 µg/mL. Besides, the MIC is 62.5 µg/mL (≈ 142 µM) with Staphylococcus aureus [9] and > 125 µg/mL in the test on Raoultella planticola [13]. Besides, the MBC was > 125 µg/mL in the test with Raoultella planticola [5]; 62.5 µg/mL (≈ 142 µM) with Micrococcus luteus [8]; > 125 µg/mL against Staphylococcus aureus [10]; > 125 µg/mL in the test on Bacillus subtilis [11]; > 125 µg/mL against Escherichia coli [12]; 31.2 µg/mL (≈ 70.9 µM) against Staphylococcus aureus [14].
Consider `CCCCCCCCCCCC[N+](C)(CCCCCCCCCCC(=O)OC)CCCCCCCCCCC(=O)OC.[Cl-]`, for which the MIC in the test with Candida albicans, in the test with Bacillus subtilis [2], in the test on Staphylococcus aureus [3], with Micrococcus luteus [4], in the test on Pseudomonas aeruginosa and in the test on Escherichia coli [7] was > 125 µg/mL in each case. The MIC in the test on Staphylococcus aureus [9] and with Raoultella planticola [13] was > 125 µg/mL throughout. In addition, the MBC against Raoultella planticola [5], in the test with Micrococcus luteus [8], against Staphylococcus aureus [10], against Bacillus subtilis [11], in the test with Escherichia coli [12] and against Staphylococcus aureus [14] was > 125 µg/mL throughout.
In the case of `CCCCCCCCCCCCCCCCCCN(CCCCCCCCCCC(=O)OC)CCCCCCCCCCC(=O)OC`, the MIC with Candida albicans, in the test with Bacillus subtilis [2], in the test on Staphylococcus aureus [3], in the test with Micrococcus luteus [4], in the test on Pseudomonas aeruginosa and with Escherichia coli [7] was > 125 µg/mL throughout. Further, the minimum inhibitory concentration (MIC) in the test with Staphylococcus aureus [9] and with Raoultella planticola [13] was > 125 µg/mL throughout. Further, the minimal bactericidal concentration (MBC) in the test on Raoultella planticola [5], in the test on Micrococcus luteus [8], against Staphylococcus aureus [10], in the test on Bacillus subtilis [11], with Escherichia coli [12] and with Staphylococcus aureus [14] was > 125 µg/mL throughout.
Regarding `CCCCCCCCCCCCNCCCCCCCCCCC(=O)OC`, the MIC in the test on Candida albicans, in the test with Bacillus subtilis [2], in the test with Staphylococcus aureus [3], in the test on Micrococcus luteus [4], in the test on Pseudomonas aeruginosa and in the test with Escherichia coli [7] was > 125 µg/mL throughout. The MIC with Staphylococcus aureus [9] and in the test with Raoultella planticola [13] was > 125 µg/mL each time. Besides, the minimal bactericidal concentration (MBC) with Raoultella planticola [5], in the test with Micrococcus luteus [8], against Staphylococcus aureus [10], against Bacillus subtilis [11], with Escherichia coli [12] and against Staphylococcus aureus [14] was > 125 µg/mL each time.
With `CCCCCCCCCCCCCCCCCC[N+](C)(C)CCCCCCCCCCC(=O)OC.[Cl-]`, the MIC with Candida albicans, with Bacillus subtilis [2], in the test on Staphylococcus aureus [3], in the test on Micrococcus luteus [4], in the test with Pseudomonas aeruginosa and in the test with Escherichia coli [7] was > 125 µg/mL each time. The MIC in the test with Staphylococcus aureus [9] and in the test on Raoultella planticola [13] was > 125 µg/mL in each case. Further, the MBC against Raoultella planticola [5], against Micrococcus luteus [8], in the test on Staphylococcus aureus [10], in the test on Bacillus subtilis [11], against Escherichia coli [12] and in the test with Staphylococcus aureus [14] was > 125 µg/mL throughout.

Values taken from ChEMBL document CHEMBL3784971, “Synthesis, characterization, antimicrobial and biofilm inhibitory studies of new esterquats” (Bioorg Med Chem Lett, 2016).
